Measles CPE: compounds protecting cells from measles virus cytopathic effect, primary screen, measles RdRp inhibitor project, single point, MLSMR library, absorbance; protection (pct of control), % at 4 µM; AID 841, 2007; Measles virus-infected cells, CPE protection; 1.5% of 140,000 active; in the data active = protection mostly above about 24%, no sharp cut-off; inactive = mostly below about 26%
ABCG2 inh: ABCG2 efflux pump inhibitors, primary screen, multiplex with ABCB1, IgMXP3 cells, flow cytometry. Broad substrate specificity ATP-binding cassette transporter ABCG2 (Homo sapiens), Q9UNQ0. JC-1 efflux. inhibition, % at 6.6 µM. 0.1% of 190,000 active. AID 1325, 2008;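 active = inhibition above 80%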;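 also: 0% = DMSO and 100% = nicardipine control wells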
Target sequence (Q9UNQ0 whole entry, looked up): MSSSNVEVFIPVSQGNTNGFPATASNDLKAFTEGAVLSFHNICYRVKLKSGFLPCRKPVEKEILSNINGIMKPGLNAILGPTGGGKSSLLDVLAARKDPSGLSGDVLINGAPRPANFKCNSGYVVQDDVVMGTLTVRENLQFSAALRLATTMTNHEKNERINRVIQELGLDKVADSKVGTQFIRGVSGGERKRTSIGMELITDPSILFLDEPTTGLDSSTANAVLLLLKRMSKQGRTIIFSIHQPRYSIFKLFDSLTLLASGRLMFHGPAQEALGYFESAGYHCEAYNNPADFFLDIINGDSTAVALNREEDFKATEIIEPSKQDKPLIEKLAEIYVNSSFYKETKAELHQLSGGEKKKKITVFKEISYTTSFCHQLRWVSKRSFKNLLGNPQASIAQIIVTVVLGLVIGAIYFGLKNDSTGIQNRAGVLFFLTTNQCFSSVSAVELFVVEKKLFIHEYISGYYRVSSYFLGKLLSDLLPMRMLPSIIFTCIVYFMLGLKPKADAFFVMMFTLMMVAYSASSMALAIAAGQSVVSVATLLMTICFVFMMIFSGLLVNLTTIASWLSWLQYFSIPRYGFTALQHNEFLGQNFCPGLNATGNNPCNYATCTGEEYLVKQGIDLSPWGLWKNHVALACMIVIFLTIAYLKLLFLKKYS
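Test system: IgMXP3 (ABCG2) plus far-red-tagged CCRF-Adr (ABCB1) cells. Reagent: JC-1 dye as substrate. Timing: 10 min exposure at 25 °C with rotation, no wash. Measured by: flow cytometric JC-1 green MFI at 530 nm. Read-out: percent efflux inhibition, scaled nicardipine 100% to DMSO 0%. Control set: nicardipine and DMSO wells.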
Redox H2O2 prof: compounds producing H2O2 with reducing agent – biochemical, NIH compound library profiling, artefact control for MLSCN library redox annotation, primary screen; activation, % at 10 µM; 0.03% of 200,000 active; DTT-dependent redox cycling H2O2, phenol red/HRP absorbance; 100% = 100 µM peroxide control, 0% = buffer;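 active = activation of at least 50% relative to the plate's high and low controls in the primary single-dose screen; inactive = activation below 50%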;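 also: compound incubated with DTT at 0.8 mM final as the reducing agent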
FLuc inhib CS: firefly luciferase enzyme inhibitors, primary screen, artefact control for luciferase-based inhibitor screens, biochemical, luminescence, ATPLite | Luciferin 4-monooxygenase (Photinus pyralis), P08659 | 10 min | inhibition, % at 10 µM | 1.5% of 200,000 active | AID 1006, 2008;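 active = inhibition above about 50% when tested at 10 µM, limit read from the data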
FLuc act counter: FLuc activators, initial screening, artefact control for FLuc-dependent activation tests, biochemical, ATPlite luminescence; Luciferin 4-monooxygenase (Photinus pyralis), P08659; ATPlite luciferase biochemical, 10 min; 0 = ATP-free wells, 1 = DMSO control; activation factor at 10 µM; 200,000 tested, under 10 active;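 active = luciferase activation factor, scaled between plate controls, of at least 2 with compound at 10 µM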
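Material: Luciferase/luciferin reagent mix; Doses: test compounds dosed from 2 mM stocks in 100% DMSO; Schedule: 10 min incubation after luciferase reagent addition, room temperature; Measured by: luminescence from luciferase reaction; Read-out: luminescence gain marking luciferase activators.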
ABCB1 block: ABCB1 efflux pump inhibitors, primary screen, cell-based, multiplex, flow cytometry, ABCG2 counter-screen; ATP-dependent translocase ABCB1 (Homo sapiens), P08183; CCRF-Adr cells, JC-1 efflux; inhibition, % at 6.6 µM; 0.067% of 190,000 active; in the data active = inhibition above about 40%;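 also: 0% = vehicle and 100% = reference inhibitor; higher value means more JC-1 retained so stronger ABCB1 efflux block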
* = called active by the depositor; . = not tested or not shown. The list is not random: actives were taken first. Their share in the collection is about 2.7%.

SMILES	Measles CPE	ABCG2 inh	Redox H2O2 prof	FLuc inhib CS	FLuc act counter	ABCB1 block
CCCCCC(=O)NCc1c(C(F)(F)F)nn(C)c1N1CCOCC1	.	1.0	0.8	-1.3	1	0.7
CCCCOc1ccc(-c2cc(C(=O)NNC(=S)NCC)c3ccccc3n2)cc1	22.6	-1.2	-0.9	94.2*	0.1	-0.6
COc1ccc(N2CCN(C(=O)CCNC(=O)Cn3ccc4ccccc4c3=O)CC2)cc1	.	5.6	-0.4	-3.3	1	0.9
COc1ccc(N2C(=O)CC2(C#N)c2ccc(OCc3ccccc3)cc2)cc1 (configuration not stated)	4.8	11.9	-0.1	-9.1	1.1	1.2
C(=N\n1cnnc1)/c1nc2ccccc2[nH]1	9.6	2.8	1.7	-5.9	1.1	0.6
O=C(CSCc1ccc(F)cc1)N1CCN(c2ccccc2)CC1	79.5*	2.8	2.1	-3.2	1	0.6
CC(C)c1ccc(/C=N\NC(=O)c2ccc(Cn3cccn3)o2)cc1	5.2	0.9	-0.1	71.6*	0.3	0.2
CN(C(=O)CSc1nnc(Nc2ccccc2)s1)c1c(N)n(Cc2ccccc2)c(=O)[nH]c1=O	15.6	-1.2	-1.2	-3.8	1	0.0
c1ccc(CCNc2nc3ccccc3s2)cc1	16.1	5.1	0.2	3.1	1	0.4
CCCN1C(=O)/C(=C/c2ccccc2OCc2ccc(C(=O)O)cc2)NC1=S	.	-5.3	-1.1	72.1*	0.3	-1.3
CC1=CC(C)C2COC(c3ccc[n+](C)c3)C1C2C (configuration not stated)	57.5*	1.0	-0.3	-5.3	1.1	0.2
COc1ccc(CCNC(=O)CN2CCC(C)CC2)cc1OC	31.7*	2.2	0.1	0.7	1	0.7
O=C(CSc1nc2ccccc2n1-c1ccccc1)Nc1ncc(Cl)cc1Cl	52.5*	22.0	0.3	-6.1	1.1	13.3
CN(C)/C=N/S(=O)(=O)c1cccn1-c1ncc(C(F)(F)F)cc1Cl	.	4.5	-0.7	-7.6	1.1	0.8
CC(=O)Nc1ccc(-c2cn3ccsc3n2)cc1	5.7	2.8	0.7	67.2*	0.3	0.4
COC(=O)Cc1ccc(NC(=S)N2CCCC(CO)C2)cc1 (configuration not stated)	20.1	-6.0	0.7	93.2*	0.1	-1.0
CCn1cc(Cl)c(C(=O)Nc2ccc3c(c2)OCCO3)n1	.	8.8	-0.5	73.8*	0.3	-0.4
Cc1ccc(S(=O)(=O)N(C)C)cc1NC(=O)COC(=O)COc1ccccc1[N+](=O)[O-]	.	8.4	-2.4	-9.5	1.1	0.3
O=C(Nc1ccc(-c2ccc3nncn3n2)cc1)C1CCCC1	.	4.0	-0.1	51.8*	0.5	0.2
COc1cccc(N=c2oc3ccc(OC)cc3cc2-c2nc3ccccc3[nH]2)c1	46.9*	0.6	1.1	12.7	0.9	0.1
COC(=O)c1c(-c2ccccc2)csc1NC(=O)c1c(-c2ccccc2)noc1C	38.0*	5.3	0.3	-3.0	1	0.8
COc1ccc(CSc2nc3ccccc3[nH]2)cc1	3.8	5.7	-5.1	81.7*	0.2	0.8
COc1cc(N/N=C/c2ccc(N(C)C)cc2)ncn1	.	-0.1	-0.4	86.4*	0.1	-0.1
N#C/C(=C(/O)c1ccc(-c2cccc([N+](=O)[O-])c2)o1)c1nc2ccccc2s1	.	-0.3	-0.8	65.5*	0.3	-0.4
O=c1c2ccccc2c(/C=N/c2nnc(Cc3ccccc3)s2)c(O)n1-c1ccc(Cl)cn1	6.5	0.2	0.3	50.2*	0.5	-0.4
SMILES	Measles CPE	ABCG2 inh	Redox H2O2 prof	FLuc inhib CS	FLuc act counter	ABCB1 block
O=C(N/N=C1\CCCc2ccccc21)c1ccc([N+](=O)[O-])cc1	5.3	0.0	4.3	61.3*	0.4	-0.1
Cc1ccc([N+](=O)[O-])cc1N/C=C/C(=O)c1ccco1	8.5	3.0	-4.3	1.4	1	0.4
O=C(Nc1ccc2c(c1)OCCO2)c1cccc2nc3ccccc3nc12	4.6	7.5	1.1	0.1	1	2.4
Cc1ccccc1Nc1nnc(SCC(=O)N(C)C2CCS(=O)(=O)C2)s1 (configuration not stated)	27.1	-0.5	.	-3.1	1	0.1
CC(C)NS(=O)(=O)c1ccc(NC(=S)NC(=O)c2ccc(-c3ccccc3)cc2)cc1	43.5*	1.2	1.3	-4.4	1	0.5
CC(C)C(=O)Nc1cccc(-c2cn3ccccc3n2)c1	25.1	10.0	-0.8	30.6	0.7	0.4
CN(C)S(=O)(=O)c1ccc(NC(=O)c2ccccn2)cc1	5.8	3.1	2.6	34.8	0.7	0.4
CN(C)/C=C/C(=O)c1ncc(C(F)(F)F)cc1Cl	.	1.9	0.1	-3.7	1	0.7
C/C(=C\C(=O)c1ccc(C)cc1)Nc1cccc(O)c1	10.5	-2.5	0.0	65.4*	0.3	0.2
COc1ccc(-n2c(=O)c3ccccc3n(CC(=O)NC3CCCC3)c2=O)c(OC)c1	3.5	0.0	-1.2	-3.0	1	0.0
Cc1ccn2cc(-c3cccc(NC(=O)C(C)C)c3)nc2c1	.	7.0	-0.7	57.2*	0.4	0.0
O=S1(=O)N=C(Nc2nc3c(s2)CCCC3)c2ccccc21	22.7	-6.4	-0.1	86.8*	0.1	-0.7
Cc1ccc(-c2nnn(CC(=O)Nc3ccccc3-c3ccccc3)n2)c(-n2cnnn2)c1	41.7*	1.6	2.0	-3.9	1	3.4
Cc1ccccc1-n1c(SCc2csc(Nc3ccccc3)n2)nnc1-c1cccnc1	9.7	19.5	0.7	-1.5	1	10.9
COc1cc(NC(=O)COC(=O)c2nc3nc(C)cc(C)n3n2)cc(OC)c1	3.9	3.9	-3.8	-7.8	1.1	0.3
CC(C)CNc1nc(Oc2ccc(=O)[nH]n2)nc(N2CCOCC2)n1	.	0.5	-0.9	-3.2	1	0.0
CC(C)Cn1cnc2c(c1=O)c1nc3ccccc3nc1n2Cc1ccc2c(c1)OCO2	57.6*	0.3	0.4	-0.9	1	0.2
Cc1cccc(/C(N)=N/OC(=O)N2CCOCC2)c1	10.1	0.6	-3.9	16.8	0.8	0.2
CCOC(=O)c1cncc(C(=O)O)c1	22.1	1.3	3.3	-11.2	1.1	0.1
CC(C)(C)NC(=O)C(=O)NNC(=O)c1cccc([N+](=O)[O-])c1	.	9.0	-0.1	10.3	0.9	0.3
N#C/C(=C\c1cccs1)C(=O)Nc1nccs1	.	1.4	-0.9	74.7*	0.3	0.2
COc1ccc(OCC(=O)Nc2cccc(C(=O)Nc3ccccc3C(=O)O)c2)cc1	7.8	-2.9	-0.4	6.2	0.9	-0.5

Screens from PubChem.
